These results are taken from ChEMBL document CHEMBL1136390, “Piperazinyl-linked fluoroquinolone dimers possessing potent antibacterial activity against drug-resistant strains of Staphylococcus aureus” (2003).

Type in all cases: functional
Assay [1] deals with Staphylococcus aureus. As to the kind of experiment: Minimum inhibitory concentration tested against vancomycin-insensitive SA (GISA 992 strain). A digest of the protocol:
(§1)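 MICs against S. aureus strains were read in µg/mL from a dilution series. Stated error for each MIC is ± one dilution.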

For assay [2], the system named is Staphylococcus aureus. As to the kind of experiment: Minimum inhibitory concentration tested against Staphylococcus aureus 1199B strain. In short, it runs like this: as §1
For assay [3], the system named is Staphylococcus aureus. As to the kind of experiment: Minimum inhibitory concentration tested against methicillin resistant Staphylococcus aureus 494 strain (MRSA 494). A digest of the protocol:
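MIC in µg/mL against drug-resistant S. aureus strains; error stated as ± one dilution.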

The subject of assay [4] is Staphylococcus aureus. As to the kind of experiment: Minimum inhibitory concentration tested against Staphylococcus aureus 1199-3 strain. In short, it runs like this: as §1
For assay [5], the system named is Staphylococcus aureus. As to the kind of experiment: Minimum inhibitory concentration tested against Staphylococcus aureus 1199 strain. In short, it runs like this:
as §1

Values after ≈ are worked out from the molar mass of the structure shown.

What is called MIC is the least concentration at which growth counts as inhibited. A lower MIC goes with inhibition by little substance. On to `CCn1cc(C(=O)O)c(=O)c2cnc(N3CCN(Cc4ccc(CN5CCN(c6cc7c(cc6F)c(=O)c(C(=O)O)cn7C6CC6)CC5)cc4)CC3)nc21`, for which the MIC is 2 µg/mL (≈ 2.71 µM) against Staphylococcus aureus [1]; less than 0.03 µg/mL with Staphylococcus aureus [2]; 0.125 µg/mL (≈ 0.17 µM) in the assay on Staphylococcus aureus [3]; less than 0.03 µg/mL in the assay on Staphylococcus aureus [4]; less than 0.03 µg/mL against Staphylococcus aureus [5].

As for `O=C(O)c1cn(C2CC2)c2cc(N3CCN(Cc4ccc(CN5CCN(c6cc7c(cc6F)c(=O)c(C(=O)O)cn7C6CC6)CC5)cc4)CC3)c(F)cc2c1=O`, the MIC in the assay on Staphylococcus aureus [1] was 4 µg/mL (≈ 5.23 µM); with Staphylococcus aureus [2], 0.125 µg/mL (≈ 0.163 µM); in the assay with Staphylococcus aureus [3] it was 0.125 µg/mL (≈ 0.163 µM); with Staphylococcus aureus [4], 0.125 µg/mL (≈ 0.163 µM); in the assay on Staphylococcus aureus [5], 0.125 µg/mL (≈ 0.163 µM).

In the case of `O=C(O)c1cn(C2CC2)c2cc(N3CCN(Cc4cccc(CN5CCN(c6cc7c(cc6F)c(=O)c(C(=O)O)cn7C6CC6)CC5)c4)CC3)c(F)cc2c1=O`, the MIC against Staphylococcus aureus [1] was greater than 16 µg/mL; against Staphylococcus aureus [2], 0.125 µg/mL (≈ 0.163 µM); against Staphylococcus aureus [3], less than 0.03 µg/mL; against Staphylococcus aureus [4], 0.06 µg/mL (≈ 0.0784 µM); against Staphylococcus aureus [5], 0.06 µg/mL (≈ 0.0784 µM).

On to `O=C(O)c1cn(C2CC2)c2cc(N3CCN(Cc4cccc(CN5CCN(c6cc7c(cc6F)c(=O)c(C(=O)O)cn7C6CC6)CC5)n4)CC3)c(F)cc2c1=O`, for which the MIC against Staphylococcus aureus [1] was 8 µg/mL (≈ 10.4 µM); against Staphylococcus aureus [2], less than 0.03 µg/mL; against Staphylococcus aureus [3] it was 0.06 µg/mL (≈ 0.0783 µM); in the assay with Staphylococcus aureus [4] it was less than 0.03 µg/mL; against Staphylococcus aureus [5], less than 0.03 µg/mL.

Consider `O=C(O)c1cn(C2CC2)c2cc(N3CCN(C/C=C/CN4CCN(c5cc6c(cc5F)c(=O)c(C(=O)O)cn6C5CC5)CC4)CC3)c(F)cc2c1=O`, for which the MIC is greater than 16 µg/mL against Staphylococcus aureus [1]; 0.03 µg/mL (≈ 0.042 µM) in the assay on Staphylococcus aureus [2]; 0.125 µg/mL (≈ 0.175 µM) in the assay on Staphylococcus aureus [3]; 0.06 µg/mL (≈ 0.0839 µM) in the assay on Staphylococcus aureus [4]; 0.03 µg/mL (≈ 0.042 µM) in the assay on Staphylococcus aureus [5].

Consider `CCn1cc(C(=O)O)c(=O)c2cnc(N3CCN(Cc4ccc(CN5CCN(c6ncc7c(=O)c(C(=O)O)cn(CC)c7n6)CC5)cc4)CC3)nc21`, for which the MIC stood at 8 µg/mL (≈ 11.3 µM) with Staphylococcus aureus [1]; 4 µg/mL (≈ 5.64 µM) in the assay with Staphylococcus aureus [2]; 2 µg/mL (≈ 2.82 µM) in the assay on Staphylococcus aureus [3]; 0.5 µg/mL (≈ 0.705 µM) with Staphylococcus aureus [4]; 0.5 µg/mL (≈ 0.705 µM) against Staphylococcus aureus [5].

With `CCn1cc(C(=O)O)c(=O)c2cc(F)c(N3CCN(C/C=C/CN4CCN(c5cc6c(cc5F)c(=O)c(C(=O)O)cn6CC)CC4)CC3)cc21`, the MIC against Staphylococcus aureus [1] is greater than 16 µg/mL; against Staphylococcus aureus [2] it was 0.125 µg/mL (≈ 0.181 µM); against Staphylococcus aureus [3] it was 0.125 µg/mL (≈ 0.181 µM); against Staphylococcus aureus [4], 0.125 µg/mL (≈ 0.181 µM); in the assay with Staphylococcus aureus [5], 0.25 µg/mL (≈ 0.362 µM).

Consider `O=C(O)c1cn(C2CC2)c2cc(N3CCN(Cc4ccc(-c5ccc(CN6CCN(c7cc8c(cc7F)c(=O)c(C(=O)O)cn8C7CC7)CC6)cc5)cc4)CC3)c(F)cc2c1=O`, for which the MIC against Staphylococcus aureus [1] is greater than 16 µg/mL; against Staphylococcus aureus [2], 8 µg/mL (≈ 9.51 µM); against Staphylococcus aureus [4] it was 8 µg/mL (≈ 9.51 µM); against Staphylococcus aureus [5], 4 µg/mL (≈ 4.76 µM).

For `CCn1cc(C(=O)O)c(=O)c2cc(F)c(N3CCN(Cc4ccc(CN5CCN(c6cc7c(cc6F)c(=O)c(C(=O)O)cn7C6CC6)CC5)cc4)CC3)cc21`, the minimum inhibitory concentration (MIC) is 4 µg/mL (≈ 5.31 µM) against Staphylococcus aureus [1], 0.06 µg/mL (≈ 0.0797 µM) against Staphylococcus aureus [2], less than 0.03 µg/mL against Staphylococcus aureus [4] and less than 0.03 µg/mL against Staphylococcus aureus [5].

For the compound `CCn1cc(C(=O)O)c(=O)c2cc(F)c(N3CCN(Cc4ccc(CN5CCN(c6cc7c(cc6F)c(=O)c(C(=O)O)cn7CC)CC5)cc4)CC3)cc21`, the minimal inhibitory concentration (MIC) was found to be 4 µg/mL (≈ 5.4 µM) against Staphylococcus aureus [1]; 1 µg/mL (≈ 1.35 µM) with Staphylococcus aureus [2]; 0.06 µg/mL (≈ 0.081 µM) against Staphylococcus aureus [3]; 0.06 µg/mL (≈ 0.081 µM) with Staphylococcus aureus [4]; 0.06 µg/mL (≈ 0.081 µM) in the assay on Staphylococcus aureus [5].

Consider `O=C(O)c1cn(C2CC2)c2cc(N3CCNCC3)c(F)cc2c1=O` [CIPROFLOXACIN], for which the MIC against Staphylococcus aureus [1] is greater than 32 µg/mL; in the assay with Staphylococcus aureus [2] it was 8 µg/mL (≈ 24.1 µM); against Staphylococcus aureus [3], 0.5 µg/mL (≈ 1.51 µM); in the assay with Staphylococcus aureus [4] it was 1 µg/mL (≈ 3.02 µM).

`CCn1cc(C(=O)O)c(=O)c2cc(F)c(N3CCNCC3)cc21` [NORFLOXACIN]: the MIC is greater than 16 µg/mL against Staphylococcus aureus [1]; greater than 16 µg/mL with Staphylococcus aureus [2]; 2 µg/mL (≈ 6.26 µM) in the assay on Staphylococcus aureus [3]; 4 µg/mL (≈ 12.5 µM) in the assay on Staphylococcus aureus [4]; 0.5 µg/mL (≈ 1.57 µM) in the assay with Staphylococcus aureus [5].

Turning to `CCn1cc(C(=O)O)c(=O)c2cnc(N3CCNCC3)nc21` [PIPEMIDIC ACID], the MIC in the assay on Staphylococcus aureus [1], against Staphylococcus aureus [2], with Staphylococcus aureus [4] and in the assay with Staphylococcus aureus [5] was greater than 16 µg/mL in each case.
